Experimental data from different studies.
Compare with care: the assays were run in different laboratories.

SMILES | target or system | assay | system | conditions | measurement | result
CC(C)CN1C[C@H]2CC[C@@H]3[C@]4(C)COC(C)(C)O[C@@H]4CC[C@@]3(C)[C@@H]2C[C@@H]1C1=CCOC1=O | MRC5 | cell growth or viability, ATP luminescence |  | 25 µM, 72 h | cell death | -4.1%
O=C(O)CSc1nnc(Br)n1-c1ccc(C2CC2)c2ccccc12 | Solute carrier family 22 member 1 (SLC22A1, Homo sapiens, UniProt O15245) | transporter uptake, inhibitor | MDCK-II | 3 µM, 5 min | inhibition | 36%
CCCCOC(=O)N1CCN(C(=O)[C@H](CP(=O)(O)O)NC(=O)c2cc(N3CC[C@H](OC)C3)nc(-c3ccccc3)n2)CC1 |  |  | human, plasma | subcutaneous, 8 mg, 24 h, single dose | concentration | 0.4 ng/mL
COc1ccc(-c2cc(=O)c3c(OC)cc(OC)cc3o2)cc1 | HS27 | cell growth or viability, MTT |  | 24 h | CC50 | > 200 µM
CC(=O)OC[C@@]1(C)[C@H]2CC[C@@H]3CN(CC(C)C)[C@@H](C4=CCOC4=O)C[C@H]3[C@]2(C)CC[C@H]1OC(C)=O | MRC5 | cell growth or viability, ATP luminescence |  | 25 µM, 72 h | cell death | 20.7%
COc1cc(OC)c2c(=O)cc(-c3ccc(Br)cc3)oc2c1-c1c(OC)cc(OC)c2c(=O)cc(-c3ccc(Br)cc3)oc12 | HS27 | cell growth or viability, MTT |  | 24 h | CC50 | > 200 µM
CC(C)CCN1C[C@H]2CC[C@@H]3[C@]4(C)COC(C)(C)O[C@@H]4CC[C@@]3(C)[C@@H]2C[C@@H]1C1=CCOC1=O | MRC5 | cell growth or viability, ATP luminescence |  | 25 µM, 72 h | cell death | 11.7%
COc1cc(OC)c2c(=O)cc(-c3cccc(Br)c3)oc2c1 | HS27 | cell growth or viability, MTT |  | 24 h | CC50 | 128 µM
COc1ccc(CN2C[C@H]3CC[C@@H]4[C@](C)(COC(C)=O)[C@H](OC(C)=O)CC[C@@]4(C)[C@@H]3C[C@@H]2C2=CCOC2=O)cc1 | MRC5 | cell growth or viability, ATP luminescence |  | 25 µM, 72 h | cell death | 56.4%
Oc1c(-n2ccnn2)cnn1-c1cc(N2CCOCC2)ncn1 |  |  | female monkey, plasma | oral, 1 mg/kg | bioavailability | 61%
COc1cc(OC)c2c(=O)cc(-c3ccc(N(C)C)cc3)oc2c1 | HS27 | cell growth or viability, MTT |  | 24 h | CC50 | > 200 µM
C=CCn1c(=O)c2cnc(Nc3ccc(N4CCN(C)CC4)cc3)nc2n1-c1cccc(C(C)(C)O)n1 |  |  | human, plasma | oral, 200 mg, 8 h, single dose | concentration | 300 nM
